Activity calls are given as the source filed them. The rule behind the calls is not given here. Some results are limits rather than exact numbers.

Data set [1] has as its target T1, Prostaglandin E synthase (Homo sapiens, UniProt O14684).
T1 sequence (O14684 whole entry): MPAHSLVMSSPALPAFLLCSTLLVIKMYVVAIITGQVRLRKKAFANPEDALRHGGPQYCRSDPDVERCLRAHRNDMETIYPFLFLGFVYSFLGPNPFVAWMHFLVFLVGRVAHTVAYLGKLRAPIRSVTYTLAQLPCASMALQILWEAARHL
Put plainly: Inhibition of human A549 cell microsomal membrane-derived mPGES-1 assessed as reduction in conversion of PGH2 to PGE2 preincubated for 15 mins followed by PGH2 addition measured after 1 min by RP-HPLC analysis. The class given is cell-based.

For data set [2], the target named is T2, Polyunsaturated fatty acid 5-lipoxygenase (Homo sapiens) (UniProt P09917).
T2 sequence (whole entry): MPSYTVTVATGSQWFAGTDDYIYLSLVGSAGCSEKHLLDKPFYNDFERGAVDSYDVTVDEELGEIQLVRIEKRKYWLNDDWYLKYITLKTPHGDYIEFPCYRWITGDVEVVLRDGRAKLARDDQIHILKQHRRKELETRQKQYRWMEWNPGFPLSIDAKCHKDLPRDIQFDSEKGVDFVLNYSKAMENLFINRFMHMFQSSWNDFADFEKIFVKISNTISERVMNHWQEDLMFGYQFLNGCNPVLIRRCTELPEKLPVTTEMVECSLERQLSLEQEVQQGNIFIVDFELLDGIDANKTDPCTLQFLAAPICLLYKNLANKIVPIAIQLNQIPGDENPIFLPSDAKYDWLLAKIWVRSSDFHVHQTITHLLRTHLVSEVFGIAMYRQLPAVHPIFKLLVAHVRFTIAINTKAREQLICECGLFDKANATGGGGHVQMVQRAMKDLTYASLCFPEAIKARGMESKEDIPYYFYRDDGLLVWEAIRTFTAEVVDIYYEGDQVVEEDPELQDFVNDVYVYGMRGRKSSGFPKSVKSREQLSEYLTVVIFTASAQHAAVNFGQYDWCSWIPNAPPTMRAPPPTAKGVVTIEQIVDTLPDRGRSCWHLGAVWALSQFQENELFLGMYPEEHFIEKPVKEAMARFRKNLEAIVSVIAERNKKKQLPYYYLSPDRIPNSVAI
Put plainly: Reversible inhibition of human recombinant 5-LO expressed in Escherichia coli MV1190 using arachidonic acid as substrate preincubated for 15 mins followed by 10 fold dilution measured after 10 mins by RP-HPLC analysis. The gist of the method:
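Semipurified recombinant human 5-LO in the cell-free assay (2 mM CaCl2, 20 μM AA, 10 min at 37 °C, RP-HPLC read-out). Reversibility tested by wash-out using 10-fold dilution. Means ± SEM, n = 3–4.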

Data set [3] has as its system Neutrophil. Put plainly: Cytotoxicity against human neutrophils assessed as reduction in cell viability up to 10 uM up to 30 mins by light microscopic and trypan blue exclusion assay. The class given is cell-based. The settings on record: 0.5 h. Summed up:
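Isolated human blood neutrophils (dextran sedimentation, Nycoprep, hypotonic lysis) in PBS pH 7.4 with 1 mg/mL glucose and 1 mM CaCl2. Compounds tested up to 10 μM for 30 min. Viability scored by light microscopy with trypan blue exclusion.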

Data set [4] deals with T2, Polyunsaturated fatty acid 5-lipoxygenase (Homo sapiens). Put plainly: Competitive inhibition of human recombinant 5-LO expressed in Escherichia coli MV1190 using different concentration of arachidonic acid as substrate preincubated for 15 mins followed by substrate addition measured after 10 mins by RP-HPLC analysis. To be noted: in the assay text read “preincubated for 10 mins” for “preincubated for 15 mins”. Summed up: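 Semipurified recombinant human 5-LO assayed in the cell-free format with CaCl2 and varying AA concentrations, products measured by RP-HPLC. Representative experiment of three independent runs.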

The subject of data set [5] is Mus musculus. Put plainly: Anti inflammatory in CD-1 mouse assessed as reduction in zymosan-induced inflammatory cell infiltration level in peritoneal exudates at 10 mg/kg, ip preincubated for 30 mins followed by zymosan addition measured after 4 hr relative to control. The class given is functional. More on the design: scale not given: the % may be the effect or the level left.

Data set [6] concerns the target T3, Polyunsaturated fatty acid 5-lipoxygenase (Homo sapiens, UniProt P09917).
T3 sequence (P09917 whole entry): T2 sequence (whole entry)
The experiment in a line: Inhibition of 5-LO in human peripheral blood neutrophils using arachidonic acid as substrate preincubated for 15 mins followed by substrate addition measured after 10 mins in presence of Ca2+ ionophore A23187 by RP-HPLC analysis.

Data set [7] has as its system Mus musculus. Put plainly: Anti inflammatory activity in CD-1 mouse assessed as reduction in zymosan-induced PGE2 by measuring PGE2 level in peritoneal exudates at 10 mg/kg, ip preincubated for 30 mins followed by zymosan addition measured after 30 mins by enzyme immunoassay (reference value: 10.5 +/- 1.34 ng/ml). In kind it is functional.
The target of data set [8] is T2, Polyunsaturated fatty acid 5-lipoxygenase (Homo sapiens). The experiment in a line: Inhibition of human recombinant 5-LO expressed in Escherichia coli MV1190 assessed as residual activity at 10 uM using arachidonic acid as substrate preincubated for 10 mins followed by substrate addition measured after 10 mins by RP-HPLC analysis relative to control. Summed up: (§1)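 Human 5-LO expressed in E. coli MV1190, partially purified on ATP-agarose, diluted in PBS with 1 mM EDTA and 1 mM ATP. Held 10 min at 4 °C with compound, warmed 30 s to 37 °C, started with 2 mM CaCl2 plus 20 μM AA. Run 10 min at 37 °C, stopped with methanol. LTB4 trans-isomers and 5-H(p)ETE measured by RP-HPLC. IC50 from 4–5 concentrations; n = 3–4.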

Data set [9] deals with T3, Polyunsaturated fatty acid 5-lipoxygenase. Put plainly: Inhibition of human recombinant 5-LO expressed in Escherichia coli MV1190 using arachidonic acid as substrate preincubated for 10 mins followed by substrate addition measured after 10 mins by RP-HPLC analysis. The gist of the method:
as §1

Data set [10] relates to Mus musculus. Put plainly: Anti inflammatory activity in CD-1 mouse assessed as reduction in zymosan-induced LTC4 by measuring LTC4 level in peritoneal exudates at 10 mg/kg, ip preincubated for 30 mins followed by zymosan addition measured after 30 mins by enzyme immunoassay (reference value: 92.2 +/- 12.8 ng/ml). The class given is functional.
Data set [11] has as its system Mus musculus. The experiment in a line: Anti inflammatory activity in CD-1 mouse assessed as reduction in zymosan-induced LTC4 level in peritoneal exudates at 10 mg/kg, ip preincubated for 30 mins followed by zymosan addition measured after 30 mins by enzyme immunoassay relative to control. In kind it is functional. Also on record: scale not given: the % may be the effect or the level left.

For data set [12], the system named is Mus musculus. Put plainly: Anti inflammatory in CD-1 mouse assessed as reduction in zymosan-induced inflammatory cell infiltration by measuring inflammatory cell level in peritoneal exudates at 10 mg/kg, ip preincubated for 30 mins followed by zymosan addition measured after 4 hrs […] (reference value: 7.3 +/- 0.72 10^6). In kind it is functional.

The test system of data set [13] is Mus musculus. The experiment in a line: Anti inflammatory in CD-1 mouse assessed as reduction in zymosan-induced inflammatory cell infiltration by measuring inflammatory cell level in peritoneal exudates at 5 mg/kg, ip preincubated for 30 mins followed by zymosan addition measured after 4 hrs […] (reference value: 7.3 +/- 0.72 10^6). In kind it is functional.

Data set [14] deals with Mus musculus. The experiment in a line: Anti inflammatory activity in CD-1 mouse assessed as reduction in zymosan-induced PGE2 by measuring PGE2 level in peritoneal exudates at 5 mg/kg, ip preincubated for 30 mins followed by zymosan addition measured after 30 mins by enzyme immunoassay (reference value: 10.5 +/- 1.34 ng/ml). In kind it is functional.

For the molecule `CC(=O)c1c(O)cc(O)c(C/C=C(\C)CCC=C(C)C)c1O`, the figures for the IC50 in data set [1], in data set [6] and in [9] were 3.5 µM, 1.4 µM and 1 µM, respectively. The inhibition entry in [2] is “Active”. In addition, the Activity entry is “Non-Toxic” in data set [3]; 32% in [5]; 11.3 ng/mL in data set [7]; less than 50% in data set [8]; 57.3 ng/mL in data set [10]; 38% in [11]. Moreover, the Activity in data set [12] is reported as 5 ×10⁶ No_unit. Besides, the inhibition entry in [4] is “inactive”.
With `COc1c(CC=C(C)C)c(O)c(C(CC(C)C)c2c(O)c3c(c(C(C)=O)c2O)OC(C)(C)C(O)C3)c(O)c1C(C)=O` (configuration not stated), the IC50 was 2.7 µM in data set [1], 5.3 µM in data set [6] and 7.3 µM in [9]. Also, the Activity result in data set [3] was “Non-Toxic”; in data set [8], less than 50%.
As for `C=C(C)[C@@H](O)Cc1c(O)c(C(C)=O)c(O)c(C(CC(C)C)c2c(O)c(CC=C(C)C)c(OC)c(C(C)=O)c2O)c1O` (some centres not stated), the IC50 in data set [1] came to 1.1 µM; in data set [6], 6.3 µM; in data set [9], 2.5 µM. In addition, the Activity entry was “Non-Toxic” in [3] and less than 50% in data set [8].
Regarding `COc1c(CC=C(C)C)c(O)c(C(CC(C)C)c2c(O)c3c(c(C(C)=O)c2O)OC(C)(C)C=C3)c(O)c1C(C)=O` (configuration not stated), the IC50 in [1] was 4.2 µM; in data set [6], greater than 10 µM; in data set [9] it was 6 µM. Moreover, the Activity entry in data set [3] is “Non-Toxic”; in data set [8], less than 50%.
Consider `COc1ccc2c(c1)c(CC(=O)O)c(C)n2C(=O)c1ccc(Cl)cc1` [INDOMETHACIN], for which the Activity turned out to be 2.08 ×10⁶ No_unit in data set [13] and 3.52 ng/mL in data set [14].
On to `C=C(C)C1Cc2c(O)c(C(CC(C)C)c3c(O)c4c(c(C(C)=O)c3O)OC(C(=C)C)C4)c(O)c(C(C)=O)c2O1` (configuration not stated), for which the values for the IC50 in data set [1], in [6] and in data set [9] were greater than 10 µM, 5 µM and greater than 10 µM, respectively. For the same molecule, the Activity result is “Non-Toxic” in data set [3] and less than 50% in [8].
On to `COc1c(CC=C(C)C)c(O)c(C(CC(C)C)c2c(O)c(C(C)=O)c(O)c3c2OC(C)(C)C(O)C3)c(O)c1C(C)=O` (configuration not stated), for which the IC50 in data set [1] is 1.9 µM; in [6], 5 µM; in data set [9], 2 µM. Also, the Activity entry in data set [3] is “Non-Toxic”; in data set [8] it was less than 50%.
On to `CC(c1cc2ccccc2s1)N(O)C(N)=O` (configuration not stated) [ZILEUTON], for which the Activity in data set [10] turned out to be 65 ng/mL.
In the case of `COc1c(CC=C(C)C)c(O)c(C(CC(C)C)c2c(O)c(CC=C(C)C)c(O)c(C(C)=O)c2O)c(O)c1C(C)=O` (configuration not stated), the IC50 in data set [1] is 1.1 µM; in data set [6], 2.3 µM; in data set [9], 2.7 µM. For the same molecule, the Activity result is “Non-Toxic” in [3] and less than 50% in data set [8].
Taken in the same sequence, the figures for `CC(=O)c1c(O)cc(O)c(C(CC(C)C)c2c(O)cc(O)c(C(C)=O)c2O)c1O` were 1 µM, 6.3 µM, 1.7 µM, “Non-Toxic” and less than 50%.
For `CC(=O)c1c(O)c(C(CC(C)C)c2c(O)c3c(c(C(C)=O)c2O)OC(C)(C)C=C3)c(O)c2c1OC(C)(C)C=C2`, in that order: 1.2 µM, greater than 10 µM, 2.4 µM, “Non-Toxic” and less than 50%.
For the molecule `CC(=O)c1c(O)cc(O)c(CC=C(C)C)c1O`, the IC50 in data set [1] was greater than 10 µM. Besides, the Activity entry in data set [3] is “Non-Toxic”.
In the case of `CC(=O)c1c(O)c(CC=C(C)C)c(O)c(C(CC(C)C)c2c(O)c(CC=C(C)C)c(O)c(C(C)=O)c2O)c1O`, the IC50 in [1], in [6] and in data set [9] was greater than 10 µM in each case. In addition, the Activity result was “Non-Toxic” in data set [3] and greater than 50% in data set [8].
As to `COc1c(CC=C(C)C)c(O)c(C(CC(C)C)c2c(O)c3c(c(C(C)=O)c2O)OC(C(C)(C)O)C3)c(O)c1C(C)=O` (configuration not stated), the IC50 in data set [1] was 1.1 µM; in data set [6] it was 4.5 µM; in data set [9], greater than 10 µM. The Activity result in data set [3] is “Non-Toxic”; in data set [8] it was less than 50%.
For the molecule `CC(=O)c1c(O)c(C/C=C(/C)CCC=C(C)C)c(O)c(C(CC(C)C)c2c(O)c(C/C=C(\C)CCC=C(C)C)c(O)c(C(C)=O)c2O)c1O` (configuration not stated), the IC50 was 5.34 µM in data set [1], greater than 10 µM in [6] and 3.6 µM in data set [9]. The Activity entry in data set [3] was “Non-Toxic”; in [8], less than 50%.
Take `COc1c(CC=C(C)C)c(O)c(C(CC(C)C)c2c(O)c(C(C)=O)c(O)c3c2OC(C(C)(C)O)C3)c(O)c1C(C)=O` (configuration not stated) [ACROFOLIONE A]: the IC50 is 1.3 µM in data set [1], 7.3 µM in data set [6] and 5.3 µM in data set [9]. In addition, the Activity result in data set [3] was “Non-Toxic”; in data set [8], less than 50%.

The term IC50 denotes the concentration needed to halve the response being measured.
